One test has as its target HDAC4 (Homo sapiens, UniProt P56524). In words: HDACs selectivity assay. Format: biochemical. The method, boiled down: (§1)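 Enzyme selectivity panel was run by an outside contract lab to its standard assay protocols. IC50 values came from dose–response fitting of the data points. Each experiment was done independently at least three times.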
For a further test, the target named is T1, HDAC8 (Homo sapiens, UniProt Q9BY41).
T1 sequence (Q9BY41 1-377): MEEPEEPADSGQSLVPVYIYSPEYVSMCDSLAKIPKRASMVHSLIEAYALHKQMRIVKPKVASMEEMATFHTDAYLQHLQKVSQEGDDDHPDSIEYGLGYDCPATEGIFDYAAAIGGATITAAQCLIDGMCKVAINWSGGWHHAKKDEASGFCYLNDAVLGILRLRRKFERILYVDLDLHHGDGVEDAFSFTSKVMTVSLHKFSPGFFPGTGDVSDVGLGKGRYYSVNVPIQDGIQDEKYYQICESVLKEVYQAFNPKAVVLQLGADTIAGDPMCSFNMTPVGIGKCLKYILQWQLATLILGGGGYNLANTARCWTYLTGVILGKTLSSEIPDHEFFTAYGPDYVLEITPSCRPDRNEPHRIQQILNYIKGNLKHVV
In words: HDACs selectivity assay. The class given is biochemical. Summed up:
as §1

The next test concerns the target T2, HDAC11 (Homo sapiens, UniProt Q96DB2).
T2 sequence (Q96DB2 1-347): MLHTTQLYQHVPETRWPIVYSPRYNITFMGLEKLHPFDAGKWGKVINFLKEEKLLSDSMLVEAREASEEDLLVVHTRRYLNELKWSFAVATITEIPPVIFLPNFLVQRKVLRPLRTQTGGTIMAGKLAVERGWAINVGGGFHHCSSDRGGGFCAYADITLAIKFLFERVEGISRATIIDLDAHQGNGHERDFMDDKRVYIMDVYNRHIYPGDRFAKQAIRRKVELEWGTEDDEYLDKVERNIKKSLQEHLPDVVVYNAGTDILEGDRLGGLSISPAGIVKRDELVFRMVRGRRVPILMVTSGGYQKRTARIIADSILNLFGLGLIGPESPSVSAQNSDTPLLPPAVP
In words: HDACs selectivity assay. Format: biochemical. Summed up: as §1

Another test addresses SIRT6 (Homo sapiens, UniProt Q8N6T7). The test can be described thus: HPLC assay of SIRT6 deacetylation on H3K9Ac. The class given is biochemical. Conditions: 50 μmol/L JYQ-42, H3K9Ac peptide.
Test [1] concerns BXPC-3 cells. The test can be described thus: Migration assay by wound healing. Format: cell-based. The settings on record: for relative migration rate (wound healing): control ~0.60.
A further test addresses T3, full-length SIRT7 (Homo sapiens, UniProt Q9NRC8).
T3 sequence (Q9NRC8 1-400): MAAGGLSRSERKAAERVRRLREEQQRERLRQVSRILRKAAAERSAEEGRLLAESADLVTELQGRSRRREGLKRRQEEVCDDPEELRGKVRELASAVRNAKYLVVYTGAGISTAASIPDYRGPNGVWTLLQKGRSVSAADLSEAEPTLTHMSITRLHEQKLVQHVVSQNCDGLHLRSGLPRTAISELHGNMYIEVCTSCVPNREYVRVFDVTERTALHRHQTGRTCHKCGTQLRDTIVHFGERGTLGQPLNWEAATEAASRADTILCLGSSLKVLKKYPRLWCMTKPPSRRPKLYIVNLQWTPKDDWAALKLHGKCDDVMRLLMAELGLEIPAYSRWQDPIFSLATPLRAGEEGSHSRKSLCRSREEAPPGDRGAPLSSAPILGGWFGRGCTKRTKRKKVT
In words: Selectivity FDL deacetylation assay. Format: biochemical.

Another test has as its target T4, SIRT2 (Homo sapiens, UniProt Q8IXJ6).
T4 sequence (Q8IXJ6 1-389): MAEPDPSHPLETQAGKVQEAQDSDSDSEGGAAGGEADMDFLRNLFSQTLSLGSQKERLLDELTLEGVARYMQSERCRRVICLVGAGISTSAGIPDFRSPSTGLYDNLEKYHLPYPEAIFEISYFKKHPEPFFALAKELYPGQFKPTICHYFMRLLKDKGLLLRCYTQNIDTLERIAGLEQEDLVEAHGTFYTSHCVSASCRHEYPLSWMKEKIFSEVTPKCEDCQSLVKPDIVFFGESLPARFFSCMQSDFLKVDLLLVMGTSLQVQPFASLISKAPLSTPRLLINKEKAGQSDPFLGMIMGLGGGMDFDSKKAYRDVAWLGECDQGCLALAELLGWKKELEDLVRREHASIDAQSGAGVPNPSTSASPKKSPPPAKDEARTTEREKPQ
In words: HDACs selectivity assay. Format: biochemical.

In another test the target is T5, HDAC10 (Homo sapiens, UniProt Q969S8).
T5 sequence (Q969S8 1-669): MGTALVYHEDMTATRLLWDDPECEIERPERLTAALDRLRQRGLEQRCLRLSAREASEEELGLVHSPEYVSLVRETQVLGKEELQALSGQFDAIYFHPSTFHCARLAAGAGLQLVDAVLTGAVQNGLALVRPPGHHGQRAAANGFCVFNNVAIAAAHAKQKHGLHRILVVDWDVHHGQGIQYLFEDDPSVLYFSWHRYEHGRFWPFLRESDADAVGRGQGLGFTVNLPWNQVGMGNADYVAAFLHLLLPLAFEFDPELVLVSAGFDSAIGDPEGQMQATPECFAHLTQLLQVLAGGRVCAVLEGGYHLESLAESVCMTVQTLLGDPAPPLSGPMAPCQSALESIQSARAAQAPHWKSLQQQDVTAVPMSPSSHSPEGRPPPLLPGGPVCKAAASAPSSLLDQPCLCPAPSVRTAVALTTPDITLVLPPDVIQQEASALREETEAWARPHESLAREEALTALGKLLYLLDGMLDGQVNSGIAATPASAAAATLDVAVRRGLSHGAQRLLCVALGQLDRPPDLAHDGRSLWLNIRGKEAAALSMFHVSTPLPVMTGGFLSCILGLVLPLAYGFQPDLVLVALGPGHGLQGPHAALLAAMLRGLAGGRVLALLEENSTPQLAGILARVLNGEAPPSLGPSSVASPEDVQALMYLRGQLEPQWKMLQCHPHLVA
In words: HDACs selectivity assay. The class given is biochemical. The method, boiled down:
as §1

Test [2] deals with BXPC-3 cells. In words: Migration assay with xCELLigence RTCA-DP. Format: cell-based. The settings on record: 5, 10, 20 μmol/L, effect even at 5 μmol/L.

Sequence of HDAC4 (P56524 whole entry): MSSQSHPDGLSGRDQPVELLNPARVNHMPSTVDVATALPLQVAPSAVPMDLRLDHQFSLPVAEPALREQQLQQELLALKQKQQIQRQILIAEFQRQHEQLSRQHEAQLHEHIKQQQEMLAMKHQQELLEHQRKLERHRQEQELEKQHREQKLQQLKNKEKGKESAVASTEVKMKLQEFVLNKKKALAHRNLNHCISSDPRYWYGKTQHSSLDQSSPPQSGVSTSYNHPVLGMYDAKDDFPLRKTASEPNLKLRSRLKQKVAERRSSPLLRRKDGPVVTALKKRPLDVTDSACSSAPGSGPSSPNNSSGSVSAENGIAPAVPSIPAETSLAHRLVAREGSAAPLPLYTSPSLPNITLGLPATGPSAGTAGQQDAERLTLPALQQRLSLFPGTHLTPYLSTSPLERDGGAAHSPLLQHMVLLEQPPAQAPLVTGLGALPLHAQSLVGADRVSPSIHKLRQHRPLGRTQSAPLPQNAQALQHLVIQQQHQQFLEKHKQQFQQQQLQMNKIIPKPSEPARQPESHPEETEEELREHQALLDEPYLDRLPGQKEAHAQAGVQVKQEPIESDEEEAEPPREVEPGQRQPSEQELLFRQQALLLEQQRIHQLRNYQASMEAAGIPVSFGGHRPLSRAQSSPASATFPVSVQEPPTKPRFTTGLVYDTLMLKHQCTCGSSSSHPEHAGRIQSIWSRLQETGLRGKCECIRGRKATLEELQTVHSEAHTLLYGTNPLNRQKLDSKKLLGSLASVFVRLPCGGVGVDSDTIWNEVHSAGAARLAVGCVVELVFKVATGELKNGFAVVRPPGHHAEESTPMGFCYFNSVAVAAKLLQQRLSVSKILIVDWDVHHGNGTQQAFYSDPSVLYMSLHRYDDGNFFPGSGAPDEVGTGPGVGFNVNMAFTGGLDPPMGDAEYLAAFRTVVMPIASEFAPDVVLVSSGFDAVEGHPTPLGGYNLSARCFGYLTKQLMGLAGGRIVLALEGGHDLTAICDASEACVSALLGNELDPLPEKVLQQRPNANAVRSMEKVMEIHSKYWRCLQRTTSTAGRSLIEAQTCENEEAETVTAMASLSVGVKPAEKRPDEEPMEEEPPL
Sequence of SIRT6 (Q8N6T7 whole entry): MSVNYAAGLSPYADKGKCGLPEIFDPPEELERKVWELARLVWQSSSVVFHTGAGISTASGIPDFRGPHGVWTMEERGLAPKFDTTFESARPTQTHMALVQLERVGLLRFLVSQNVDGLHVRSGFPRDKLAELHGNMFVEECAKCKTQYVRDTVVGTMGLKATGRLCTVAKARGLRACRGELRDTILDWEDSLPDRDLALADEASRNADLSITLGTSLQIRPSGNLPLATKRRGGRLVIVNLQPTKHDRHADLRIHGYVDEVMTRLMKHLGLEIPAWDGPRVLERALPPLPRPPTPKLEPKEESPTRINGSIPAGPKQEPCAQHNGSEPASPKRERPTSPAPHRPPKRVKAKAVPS

Regarding `Nc1nonc1-n1cc(C(=O)N/N=C/c2cc(Cl)cc(C(F)(F)F)c2)nn1` [JYQ-42], the IC50 was greater than 100 µM on HDAC4; greater than 100 µM against HDAC8; greater than 100 µM against HDAC11; greater than 100 µM on full-length SIRT7; 87.2 ± 1.1 µM on SIRT2; greater than 100 µM on HDAC10. The “amount of H3K9-free lysine peptides by HPLC” value on SIRT6 is on record as “decreased prominently”. For the same molecule, the “relative migration rate (wound healing)” value with BXPC-3 cells [1] (BXPC-3, 10 μmol/L JYQ-42, 24 h) is ~ 0.3; in the test with BXPC-3 cells [1] (BXPC-3, 20 μmol/L JYQ-42, 24 h), ~ 0.24; in the test on BXPC-3 cells [1] (BXPC-3, 40 μmol/L JYQ-42, 24 h) it was ~ 0.10. Besides, the “migration with ADPr co-treatment (wound healing)” value in the test with BXPC-3 cells [1] (BXPC-3, 40 μmol/L JYQ-42 in the presence of 0.5 mmol/L ADPr) was “no influence on the migration”. In addition, the “inhibition ratio at 50 μmol/L (SIRT2)” value on SIRT2 (50 μmol/L) is given as 38.6%. In addition, the “SIRT2 IC50 relative to that of SIRT6” value at SIRT2 (IC50 SIRT2 / IC50 SIRT6) is “approximately 37 fold”. Besides, at SIRT2 (SIRT2), the Effect entry is given as “Inhibition”. For the same molecule, the “migration of pancreatic cancer cells (RTCA cell index)” value in the test on BXPC-3 cells [2] is given as “dramatically attenuated”.

The record behind these values is PMC8897208 (Acta Pharmaceutica Sinica. B, 2021).
